Where a SMILES comes first, the peptide text is derived from it. Bridges are numbered along the chain shown (N, C = ends). [ ]: non-standard residue; d: D form. S5 = C=CCCC[C@](C)(N)C(=O)O
Assays:
[1] = tested on: Human immunodeficiency virus 1; experiment: Antiviral activity against HIV1 subtype CRF01_AE CNE5 pseudovirus assessed as inhibition of viral infection in Ghost (3)X4/R5 cells after 48 hrs by Bright-Glo luciferase reporter gene assay; format: functional, organism-based, HIV-1 CRF01_AE; settings: Human immunodeficiency virus 1, CNE5, 48 h
In short: (§1)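 Single-round env-pseudotyped luciferase reporter viruses were made in HEK293T cells with the pNL4-3.Luc.R-E backbone. Ghost(3)X4/R5 target cells (CD4, CXCR4, CCR5) were grown in DMEM with 10% heat-inactivated FBS at 37 °C, 5% CO2. Peptides in 3-fold dilutions were preincubated with 100 TCID50 of virus for 1 h at room temperature. The mixture was added at 10^4 cells/well for 48 h at 37 °C. IC50 came from a variable-slope dose-response fit of luciferase reduction versus controls.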

[2] = tested on: Human immunodeficiency virus 1; experiment: Antiviral activity against HIV1 subtype BC CNE15 pseudovirus assessed as inhibition of viral infection in Ghost (3)X4/R5 cells after 48 hrs by Bright-Glo luciferase reporter gene assay; format: functional, organism-based; settings: Human immunodeficiency virus 1, subtype BC CNE15, 48 h; in short: as §1
[3] = tested on: Human immunodeficiency virus 1; experiment: Antiviral activity against HIV1 subtype CRF01_AE CNE55 pseudovirus assessed as inhibition of viral infection in Ghost (3)X4/R5 cells after 48 hrs by Bright-Glo luciferase reporter gene assay; format: functional, organism-based, HIV-1 CRF01_AE; settings: Human immunodeficiency virus 1, CNE55, 48 h; in short: as §1
chymotrypsin = experiment: Drug metabolism assessed as chymotrypsin (unknown origin)-mediated compound degradation by measuring compound half life at 25 uM by HPLC analysis; format: ADME, Homo sapiens
In short: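 Peptide stock was 1 mM in DMSO, diluted into 50 mM PBS pH 7.4 containing chymotrypsin (0.5 ng/μL) and 50 mM CaCl2. Digestion ran at 30 °C. Remaining peptide was monitored by reversed-phase HPLC on a C4 column at 1.0 mL/min, acetonitrile/water with 0.1% TFA.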

[4] = tested on: Human immunodeficiency virus 1; experiment: Antiviral activity against HIV1 subtype BC CNE30 pseudovirus assessed as inhibition of viral infection in Ghost (3)X4/R5 cells after 48 hrs by Bright-Glo luciferase reporter gene assay; format: functional, organism-based; settings: Human immunodeficiency virus 1, subtype BC CNE30, 48 h; in short: as §1
[5] = tested on: Human immunodeficiency virus 1; experiment: Antiviral activity against HIV1 subtype B' CNE6 pseudovirus assessed as inhibition of viral infection in Ghost (3)X4/R5 cells after 48 hrs by Bright-Glo luciferase reporter gene assay; format: functional, organism-based; settings: Human immunodeficiency virus 1, subtype B' CNE6, 48 h; in short: as §1
[6] = tested on: Human immunodeficiency virus 1; experiment: Antiviral activity against HIV1 subtype B' CNE11 pseudovirus assessed as inhibition of viral infection in Ghost (3)X4/R5 cells after 48 hrs by Bright-Glo luciferase reporter gene assay; format: functional, organism-based; settings: Human immunodeficiency virus 1, subtype B' CNE11, 48 h; in short: as §1
[7] = tested on: Human immunodeficiency virus 1; experiment: Antiviral activity against HIV-1 subtype B SF162 pseudovirus assessed as inhibition of viral infection in Ghost (3)X4/R5 cells after 48 hrs by Bright-Glo luciferase reporter gene assay; format: functional, organism-based; settings: Human immunodeficiency virus 1, SF162 ISOLATE; in short: as §1
[8] = tested on: Human immunodeficiency virus 1; experiment: Antiviral activity against HIV-1 subtype B JRFL pseudovirus assessed as inhibition of viral infection in Ghost (3)X4/R5 cells after 48 hrs by Bright-Glo luciferase reporter gene assay; format: functional, organism-based, HIV-1 group M; settings: Human immunodeficiency virus 1, JRFL; in short: as §1
[9] = tested on: Human immunodeficiency virus 1; experiment: Antiviral activity against HIV-1 subtype B HXB2 pseudovirus assessed as inhibition of viral infection in Ghost (3)X4/R5 cells after 48 hrs by Bright-Glo luciferase reporter gene assay; format: functional, organism-based; settings: Human immunodeficiency virus 1, M:B_HXB2R; in short: as §1
[10] = tested on: Human immunodeficiency virus 1; experiment: Resistance index, ratio of IC50 for inhibition of gp41 V38A mutant-mediated T20-resistant HIV1 NL4-3 viral infection in Ghost (3)X4/R5 cells to IC50 for inhibition of gp41-mediated HIV1 NL4-3 infection in Ghost (3)X4/R5 cells; format: cell-based
[11] = tested on: Human immunodeficiency virus 1; experiment: Resistance index, ratio of IC50 for inhibition of gp41 G36S/V38M double mutant-mediated T20-resistant HIV1 NL4-3 viral infection in Ghost (3)X4/R5 cells to IC50 for inhibition of gp41-mediated HIV1 NL4-3 infection in Ghost (3)X4/R5 cells; format: cell-based
[12] = tested on: Human immunodeficiency virus 1; experiment: Resistance index, ratio of IC50 for inhibition of gp41 Q40H mutant-mediated T20-resistant HIV1 NL4-3 viral infection in Ghost (3)X4/R5 cells to IC50 for inhibition of gp41-mediated HIV1 NL4-3 infection in Ghost (3)X4/R5 cells; format: cell-based
[13] = tested on: Human immunodeficiency virus 1; experiment: Resistance index, ratio of IC50 for inhibition of gp41 N43K mutant-mediated T20-resistant HIV1 NL4-3 viral infection in Ghost (3)X4/R5 cells to IC50 for inhibition of gp41-mediated HIV1 NL4-3 infection in Ghost (3)X4/R5 cells; format: cell-based
[14] = tested on: Human immunodeficiency virus 1; experiment: Resistance index, ratio of IC50 for inhibition of gp41 V38A/N42T double mutant-mediated T20-resistant HIV1 NL4-3 viral infection in Ghost (3)X4/R5 cells to IC50 for inhibition of gp41-mediated HIV1 NL4-3 infection in Ghost (3)X4/R5 cells; format: cell-based
[15] = tested on: Human immunodeficiency virus 1; experiment: Resistance index, ratio of IC50 for inhibition of gp41 I37T/N43K double mutant-mediated T20-resistant HIV1 NL4-3 viral infection in Ghost (3)X4/R5 cells to IC50 for inhibition of gp41-mediated HIV1 NL4-3 infection in Ghost (3)X4/R5 cells; format: cell-based
[16] = tested on: Human immunodeficiency virus 1; experiment: Resistance index, ratio of IC50 for inhibition of gp41 I37T mutant-mediated T20-resistant HIV1 NL4-3 viral infection in Ghost (3)X4/R5 cells to IC50 for inhibition of gp41-mediated HIV1 NL4-3 infection in Ghost (3)X4/R5 cells; format: cell-based
[17] = tested on: Human immunodeficiency virus 1; experiment: Resistance index, ratio of IC50 for inhibition of gp41 D36G mutant-mediated T20-resistant HIV1 NL4-3 viral infection in Ghost (3)X4/R5 cells to IC50 for inhibition of gp41-mediated HIV1 NL4-3 infection in Ghost (3)X4/R5 cells; format: cell-based
[18] = tested on: Human immunodeficiency virus 1; experiment: Resistance index, ratio of IC50 for inhibition of gp41 V38M mutant-mediated T20-resistant HIV1 NL4-3 viral infection in Ghost (3)X4/R5 cells to IC50 for inhibition of gp41-mediated HIV1 NL4-3 infection in Ghost (3)X4/R5 cells; format: cell-based

Row | Compound | IC50 [1] [nM] | IC50 [2] [nM] | IC50 [3] [nM] | half-life at 25 µM (chymotrypsin) [h] | IC50 [4] [nM] | IC50 [5] [nM] | IC50 [6] [nM] | IC50 [7] [nM] | IC50 [8] [nM] | IC50 [9] [nM] | Ratio IC50 [10] | Ratio IC50 [11] | Ratio IC50 [12] | Ratio IC50 [13] | Ratio IC50 [14] | Ratio IC50 [15] | Ratio IC50 [16] | Ratio IC50 [17] | Ratio IC50 [18]
1 | CC[C@H](C)[C@H](NC(=O)[C@H](CCCCN)NC(=O)[C@H](CCCCN)NC(=O)[C@H](CC(=O)O)NC(=O)[C@H](Cc1c[nH]c2ccccc12)NC(=O)[C@H](CCC(=O)O)NC(=O)[C@H](CCC(=O)O)NC(=O)[C@H](Cc1c[nH]c2ccccc12)NC(=O)[C@@H](NC(=O)[C@H](CCSC)NC(C)=O)[C@@H](C)O)C(=O)N[C@@H](CCC(=O)O)C(=O)N[C@@H](CCC(=O)O)C(=O)N[C@@H](Cc1ccc(O)cc1)C(=O)N[C@H](C(=O)N[C@@]1(C)CCC/C=C\CCC[C@@](C)(C(=O)N[C@@H](CC(C)C)C(=O)N[C@H](C(=O)N[C@@H](CCCCN)C(=O)N[C@@H](CCCCN)C(=O)N[C@@H](CO)C(N)=O)[C@@H](C)CC)NC(=O)[C@H](CCC(=O)O)NC(=O)[C@H]([C@@H](C)CC)NC(=O)[C@H](CCCCN)NC1=O)[C@@H](C)O (Ac-MTWEEWDKKIEEYT[S5]KIE[S5]LIKKS-NH2; staple (Z) 15-19) | 27.7 | 14 | 82.3 | 8.25 | 71.7 | 10.4 | 8.8 | 14.4 | 8.7 | 0.5 |  |  |  |  |  |  |  |  | 
2 | CC[C@H](C)[C@H](NC(=O)[C@H](CC(C)C)NC(=O)[C@H](CCC(=O)O)NC(=O)[C@H](CCC(=O)O)NC(=O)[C@@H](NC(=O)[C@H](CCCCN)NC(=O)[C@H](CCCCN)NC(=O)[C@@H](NC(=O)[C@H](Cc1ccc(O)cc1)NC(=O)[C@]1(C)CCC/C=C\CCC[C@](C)(NC(=O)[C@H](CC(=O)O)NC(=O)[C@H](Cc2c[nH]c3ccccc23)NC(=O)[C@H](CCC(=O)O)NC(=O)[C@H](CCC(=O)O)NC(=O)[C@H](Cc2c[nH]c3ccccc23)NC(=O)[C@@H](NC(=O)[C@H](CCSC)NC(C)=O)[C@@H](C)O)C(=O)N[C@@H](CCCCN)C(=O)N[C@@H]([C@@H](C)CC)C(=O)N[C@@H](CCC(=O)O)C(=O)N1)[C@@H](C)O)[C@@H](C)CC)C(=O)N[C@@H](CCCCN)C(=O)N[C@@H](CCCCN)C(=O)N[C@@H](CO)C(N)=O (Ac-MTWEEWD[S5]KIE[S5]YTKKIEELIKKS-NH2; staple (Z) 8-12) | 6.8 | 3.3 | 20.3 | 11.8 | 16.2 | 12.5 | 7.2 | 3.3 | 8.6 | 0.4 |  |  |  |  |  |  |  |  | 
3 | CC[C@H](C)[C@H](NC(=O)[C@H](CC(C)C)NC(=O)[C@]1(C)CCC/C=C\CCC[C@](C)(NC(=O)[C@@H](NC(=O)[C@H](Cc2ccc(O)cc2)NC(=O)[C@]2(C)CCC/C=C\CCC[C@](C)(NC(=O)[C@H](CC(=O)O)NC(=O)[C@H](Cc3c[nH]c4ccccc34)NC(=O)[C@H](CCC(=O)O)NC(=O)[C@H](CCC(=O)O)NC(=O)[C@H](Cc3c[nH]c4ccccc34)NC(=O)[C@@H](NC(=O)[C@H](CCSC)NC(C)=O)[C@@H](C)O)C(=O)N[C@@H](CCCCN)C(=O)N[C@@H]([C@@H](C)CC)C(=O)N[C@@H](CCC(=O)O)C(=O)N2)[C@@H](C)O)C(=O)N[C@@H](CCCCN)C(=O)N[C@@H]([C@@H](C)CC)C(=O)N[C@@H](CCC(=O)O)C(=O)N1)C(=O)N[C@@H](CCCCN)C(=O)N[C@@H](CCCCN)C(=O)N[C@@H](CO)C(N)=O (Ac-MTWEEWD[S5]KIE[S5]YT[S5]KIE[S5]LIKKS-NH2; staple (Z) 8-12, 15-19) | 3.6 | 1.8 | 5.3 | 61.1 | 7.7 | 1.2 | 2.6 | 1 | 0.6 | 0.05 | 0.8 | 2.1 | 1.1 | 3.3 | 0.5 | 2.2 | 1.6 | 1.4 | 1
4 | Ac-MTWEEWDKKIEEYTKKIEELIKKS-NH2 | 35 | 7.5 | 12.9 | 2.08 | 22.3 | 10.3 | 5.9 | 2.9 | 7.3 | 2.4 | 1.5 | 3.4 | 1.1 | 19 | 1.2 | 13 | 2.6 | 2.3 | 2.3

Source: ChEMBL document CHEMBL4257519, “Generation of a long-acting fusion inhibitor against HIV-1” (Medchemcomm, 2018)
